From ChEMBL document CHEMBL1121701, “Inhibition of liver alanine aminotransferase activity by some benzophenanthridine alkaloids” (J Med Chem, 1981)

Tests used:
[1] = The stability constant of adduct formation for thioethanol at pH 6.25; type: ADME
Outline: (§1)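 Thiol–alkaloid adduct stability constants measured by UV-vis spectrophotometry at 20 °C in 10-mm cells. Aqueous solutions held 4×10^-6 M alkaloid, 4×10^-6 to 1.6×10^-2 M thiol and 4×10^-3 M hexadecyltrimethylammonium bromide. Phosphate buffers of ionic strength 0.05 at the stated pH.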

[2] = The stability constant of adduct formation for thioethanol at pH 5.68; type: ADME; outline: as §1
[3] = The stability constant of adduct formation for cysteine at pH 5.68; type: ADME; outline: as §1
[4] = The stability constant of adduct formation for glutathione at pH 6.25; type: ADME; outline: as §1
[5] = biological target: T1, Alanine aminotransferase 1 (Rattus norvegicus) (UniProt P25409); test: Inhibitory activity against alanine aminotransferase was measured
T1 sequence (whole entry): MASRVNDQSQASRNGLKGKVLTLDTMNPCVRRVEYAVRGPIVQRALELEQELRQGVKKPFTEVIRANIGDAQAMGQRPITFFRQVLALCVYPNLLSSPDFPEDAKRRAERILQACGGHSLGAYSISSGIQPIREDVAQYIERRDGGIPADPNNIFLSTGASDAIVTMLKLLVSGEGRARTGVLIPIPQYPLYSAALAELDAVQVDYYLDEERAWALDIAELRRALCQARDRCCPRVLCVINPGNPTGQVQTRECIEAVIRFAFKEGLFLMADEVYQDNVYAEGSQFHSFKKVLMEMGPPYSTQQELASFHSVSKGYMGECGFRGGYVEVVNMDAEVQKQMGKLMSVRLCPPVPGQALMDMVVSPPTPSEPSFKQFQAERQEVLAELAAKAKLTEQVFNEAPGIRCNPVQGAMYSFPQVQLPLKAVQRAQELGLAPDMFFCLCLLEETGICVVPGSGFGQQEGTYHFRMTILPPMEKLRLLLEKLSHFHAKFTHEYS
Outline: (§2)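 Partially purified rat liver ALT (ammonium sulfate fraction from prednisolone-treated male Wistar rats, lyophilized, diluted in 0.1 M pH 7.4 potassium phosphate). Enzyme preincubated with alkaloid at pH 7.4, room temperature, 30 min. Then added to substrate (8.33×10^-2 M L-alanine, 1.67×10^-3 M 2-oxoglutarate, pH 7.4) at 30 °C. Product read by 2,4-dinitrophenylhydrazine, alkaline NaOH, A505.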

[6] = The stability constant of adduct formation for glutathione at pH 5.68; type: ADME; outline: as §1
[7] = The stability constant of adduct formation for cysteine at pH 6.25; type: ADME; outline: as §1
[8] = biological target: T1, Alanine aminotransferase 1 (Rattus norvegicus); test: Effect of glutathione on alanine aminotransferase inhibition by the compound at 10E-5; settings: for inhibition: concentration not given here
Outline: (§3)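 ALT alkaloid-inhibition assay at 30 °C (L-alanine/2-oxoglutarate substrate, pH 7.4 phosphate, 2,4-dinitrophenylhydrazine read-out at 505 nm). Substrate solution contained 10^-2 M of the thiol. Percent inhibition compared against thiol-free substrate.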

[9] = biological target: T1, Alanine aminotransferase 1 (Rattus norvegicus); test: Effect of thioethanol on alanine aminotransferase inhibition by the compound at 10E-5; settings: for inhibition: concentration not given here; outline: as §3
[10] = biological target: T1, Alanine aminotransferase 1 (Rattus norvegicus); test: Concentration for complete inactivation of alanine aminotransferase; outline: as §2
[11] = biological target: T1, Alanine aminotransferase 1 (Rattus norvegicus); test: Effect of cysteine on alanine aminotransferase inhibition by the compound at 10E-5; settings: for inhibition: concentration not given here; outline: as §3
[12] = The stability constant of adduct formation for thioethanol at pH 5.28; type: ADME
Outline: (§4)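 Spectrophotometric measurement at 20 °C in 10-mm cells, with pH checked by meter. Aqueous solutions held 4×10^-6 M alkaloid, 4×10^-6 to 1.6×10^-2 M thiol, and 4×10^-3 M hexadecyltrimethylammonium bromide, in phosphate buffers of ionic strength 0.05. The stability constant (K) of the thiol–iminium adduct was taken at the stated pH.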

[13] = The stability constant of adduct formation for glutathione at pH 5.69; type: ADME; outline: as §4
[14] = The stability constant of adduct formation for thioethanol at pH 5.69; type: ADME; outline: as §4
[15] = The stability constant of adduct formation for glutathione at pH 5.28; type: ADME; outline: as §4
[16] = The stability constant of adduct formation for cysteine at pH 5.28; type: ADME; outline: as §4
[17] = The stability constant of adduct formation for cysteine at pH 5.69; type: ADME; outline: as §4

| SMILES | Log K [1] | Log K [2] | Log K [3] | Log K [4] | ID50 [5] [µM] | Log K [6] | Log K [7] | Protection [8] [%] | inhibition [8] [%] | Protection [9] [%] | inhibition [9] [%] | Concentration [10] [µM] | Protection [11] [%] | inhibition [11] [%] | Log K [12] | Log K [13] | Log K [14] | Log K [15] | Log K [16] | Log K [17] |
| --- | --- | --- | --- | --- | --- | --- | --- | --- | --- | --- | --- | --- | --- | --- | --- | --- | --- | --- | --- | --- |
| COc1ccc2c(c[n+](C)c3c4cc5c(cc4ccc23)OCO5)c1OC.[Cl-] [CHELERYTHRINE CHLORIDE] | 4.05 | 3.46 | 2.74 | 4.39 | 4 | 4.39 | 3.09 | 70 | 13 | 55 | 23 | 30 | 5 | 40 |  |  |  |  |  |  |
| C[n+]1cc2c3c(ccc2c2ccc4cc5c(cc4c21)OCO5)OCO3 [SANGUINARIUM] |  |  |  |  | 3.4 |  |  | 81 | 15 | 75 | 20 | 50 | 5 | 74 | 3.77 | 4.79 | 4.01 | 4.64 | 2.97 | 3.33 |
